From ChEMBL document CHEMBL1155196, “N-hydroxybenzimidazole inhibitors of the transcription factor LcrF in Yersinia: novel antivirulence agents” (J Med Chem, 2009)
Active and inactive are the calls of the source. The calls are words filed in the database; no cut-off is given here.

Columns and labels:
J774.A1 [1] = test: Cytotoxicity against mouse J774A1 cells assessed as LDH release at 50 ug/mL after 18 hrs by colorimetric assay; assay type: cell-based; conditions: j774.a1, 18 h
Nucleic Acid = test: Binding affinity to supercoiled Escherichia coli pET-15b DNA after 30 mins by agarose gel electrophoresis assay; assay type: nucleic-acid assay
How it was run: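 Nonspecific DNA binding: compounds diluted to 1 mg/mL in DMSO with 0.4% ethanolamine, then added 1:10 (final 100 μg/mL) to 100 ng supercoiled pET-15b plasmid in 20 mM Hepes pH 7.6, 10 mM ammonium sulfate, 30 mM KCl, 1 mM EDTA, 0.2% polysorbate-20; 30 min room temperature; 0.8% agarose gel, ethidium bromide stain; migration shift scored; vehicle control.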

[2] = Inhibition of 6His-tagged Yersinia sp. LcrF binding to biotinylated double-stranded DNA by cell free-based chemiluminescence assay
How it was run: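 Biotinylated double-stranded DNA carrying LcrF sites (2 nM) captured on streptavidin plates and incubated with 6His-LcrF (20 nM) plus titrated inhibitor in Hepes/ammonium sulfate/KCl/EDTA buffer with 0.2% polysorbate 20 and 0.5% non-fat milk. After washing, anti-6His then HRP secondary antibody, chemiluminescence read-out. % inhibition against control wells, curve-fitted IC50; mostly mean of two independent experiments.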

J774.A1 [3] = test: Inhibition of Yersinia pseudotuberculosis YP3 pIB1 LcrF-mediated cytotoxicity against mouse J774A1 cells assessed as LDH release at 50 ug/mL after 18 hrs by colorimetric assay; assay type: cell-based; conditions: Yersinia pseudotuberculosis YPIII
How it was run: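 J774A.1 macrophages plated at 2 × 10^4 per well the day before. Y. pseudotuberculosis YPIIIpIB1 grown in 2-YT with 20 mM MgCl2 and 20 mM sodium oxalate, 90 min at 26 °C then 90 min at 37 °C. Infection at MOI 5–10 in DMEM, 2 h at 37 °C, 5% CO2. Gentamicin 50 μg/mL added, then ~18 h. Compound at 50 μg/mL in both culture and wells; vehicle DMSO/0.4% ethanolamine. LDH release measured colorimetrically, expressed as % of wild-type vehicle cytotoxicity.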

Staphylococcus aureus = test: Antimicrobial activity against Staphylococcus aureus RN450 after 18 to 24 hrs by CLSI microdilution test; assay type: functional
[4] = target: T1, HTH-type transcriptional regulator ExsA (Pseudomonas aeruginosa (strain ATCC 15692 / PAO1 / 1C / PRS 101 / LMG12228), UniProt P26993); test: Inhibition of Pseudomonas aeruginosa ExsA binding to DNA
T1 sequence (P26993 whole entry): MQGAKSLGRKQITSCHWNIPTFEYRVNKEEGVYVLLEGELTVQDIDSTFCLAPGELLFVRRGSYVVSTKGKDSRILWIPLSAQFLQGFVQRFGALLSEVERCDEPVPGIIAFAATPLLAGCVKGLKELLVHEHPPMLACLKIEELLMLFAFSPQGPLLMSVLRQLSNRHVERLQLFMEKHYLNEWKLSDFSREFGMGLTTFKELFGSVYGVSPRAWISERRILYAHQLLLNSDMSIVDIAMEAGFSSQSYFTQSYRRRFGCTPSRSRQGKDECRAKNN
How it was run: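 ExsA-DNA binding run like the LcrF plate assay: immobilised biotinylated DNA, His-tagged regulator, titrated inhibitor, washing, anti-6His/HRP chemiluminescent detection, % inhibition against control wells, curve-fitted IC50.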

[5] = Inhibition of Salmonella sp. SlyA binding to DNA
How it was run: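 Same format as the LcrF ELISA-type assay. Biotinylated double-stranded DNA carrying the binding sequence was captured on streptavidin-coated wells with His-tagged SlyA and titrated inhibitor. Buffer was 20 mM Hepes, 10 mM ammonium sulfate, 30 mM KCl, 1 mM EDTA, 0.2% polysorbate 20 and 0.5% non-fat milk. After washing, bound complex was detected with anti-6His then HRP secondary and chemiluminescence. IC50 came from dose-response fits against control wells.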

Escherichia coli = test: Antimicrobial activity against Escherichia coli ATCC 25922 after 18 to 24 hrs by CLSI microdilution test; assay type: functional
[6] = system: Yersinia pseudotuberculosis; test: Antimicrobial activity against Yersinia pseudotuberculosis after 18 to 24 hrs by CLSI microdilution test; assay type: functional

| Compound | Activity (J774.A1 [1]) | IC50 [2] [µM] | also measured |
| --- | --- | --- | --- |
| CN1CCN(CCOc2cc3nc(-c4ccc(NC(=O)/C=C/c5ccc(F)cc5)cc4)n(O)c3cc2[N+](=O)[O-])CC1 | Non-toxic |  | IC50 (Nucleic Acid): 3.1 µM |
| O=C(/C=C/c1ccc(-n2cnnc2)cc1)Nc1ccc(-c2nc3ccc([N+](=O)[O-])cc3n2O)cc1 | Non-toxic | 35.7 |  |
| O=C(/C=C/c1ccc(F)cc1)Nc1ccc(-c2nc3ccc(-n4cccn4)cc3n2O)cc1 | Non-toxic | 53.7 |  |
| O=C(/C=C/c1ccc(F)cc1)Nc1ccc(-c2nc3ccncc3n2O)cc1 | Non-toxic | > 54.8 |  |
| N#Cc1ccc(/C=C/C(=O)Nc2ccc(-c3nc4ccc([N+](=O)[O-])cc4n3O)cc2)cc1 | Non-toxic | 16.4 | Activity (J774.A1 [3]): Active |
| Cc1ccc(/C=C/C(=O)Nc2ccc(-c3nc4ccc([N+](=O)[O-])cc4n3O)cc2)cc1 | Non-toxic | 0.8 | Activity (J774.A1 [3]): inactive |
| O=C(/C=C/c1ccc(F)cc1)Nc1ccc(-c2nc3ccccc3n2O)cc1 | Non-toxic | > 100 |  |
| O=C(/C=C/c1ccc(-c2c[nH]cn2)cc1)Nc1ccc(-c2nc3ccc([N+](=O)[O-])cc3n2O)cc1 | Non-toxic | > 44.8 |  |
| O=C(/C=C/c1ccc(F)cc1)Nc1ccc(-c2nc3ccc([N+](=O)[O-])cc3n2O)c(F)c1 | Non-toxic | 6.5 |  |
| CN(C)CCN(C)c1cc2nc(-c3ccc(NC(=O)/C=C/c4ccc(F)cc4)cc3)n(O)c2cc1[N+](=O)[O-] | Non-toxic |  | IC50 (Nucleic Acid): 3.3 µM |
| O=C(/C=C/c1ccc(F)cc1)Nc1ccc(-c2nc3ccc(C(F)(F)F)cc3n2O)cc1 | Non-toxic | 59.7 |  |
| O=C(/C=C/c1ccc(O)cc1)Nc1ccc(-c2nc3ccc([N+](=O)[O-])cc3n2O)cc1 | Non-toxic | > 57 |  |
| O=C(/C=C/c1ccc(F)cc1F)Nc1ccc(-c2nc3ccc([N+](=O)[O-])cc3n2O)cc1 | Non-toxic | 5 |  |
| Cc1cc2nc(-c3ccc(NC(=O)/C=C/c4ccc(F)cc4)cc3)n(O)c2cc1[N+](=O)[O-] | Non-toxic | 7.6 | MIC (Staphylococcus aureus): > 64 µg/mL; IC50 [4]: 6.7 µM; Activity (J774.A1 [3]): Active; IC50 [5]: > 52 µM; MIC (Escherichia coli): > 64 µg/mL; MIC [6]: > 64 µg/mL |
| CCOc1cc2nc(-c3ccc(NC(=O)/C=C/c4ccc(F)cc4)cc3)n(O)c2cc1[N+](=O)[O-] | Non-toxic | 17.1 | Activity (J774.A1 [3]): Active |
| CN(C)c1ccc(/C=C/C(=O)Nc2ccc(-c3nc4ccc([N+](=O)[O-])cc4n3O)cc2)cc1 | Non-toxic | 16.9 |  |
| O=C(/C=C/c1ccc(F)cc1)Nc1ccc(-c2nc3ccc([N+](=O)[O-])cc3n2O)cn1 | Non-toxic | 7.4 |  |
| O=C(/C=C/c1ccc(F)cc1)Nc1ccc(-c2nc3ccc(-n4ccnc4)cc3n2O)cc1 | Non-toxic | 37.3 |  |
| O=C(/C=C/c1ccccc1)Nc1ccc(-c2nc3ccc([N+](=O)[O-])cc3n2O)cc1 | Non-toxic | 6.9 |  |
| O=C(NCc1ccc(-c2nc3ccc([N+](=O)[O-])cc3n2O)cc1)c1ccc(F)cc1 | Non-toxic | > 58.4 |  |
| N#Cc1ccc2nc(-c3ccc(NC(=O)/C=C/c4ccc(F)cc4)cc3)n(O)c2c1 | Non-toxic | 8.3 |  |
| COc1ccccc1/C=C/C(=O)Nc1ccc(-c2nc3ccc([N+](=O)[O-])cc3n2O)cc1 | Non-toxic | 20.9 |  |

| Compound | Activity (J774.A1 [1]) | IC50 [2] [µM] | also measured |
| --- | --- | --- | --- |
| O=C(/C=C/c1ccc(F)cc1)Nc1ccc(-c2nc3cc(F)c([N+](=O)[O-])cc3n2O)cc1 | Non-toxic | 26.6 |  |
| COc1ccc(/C=C/C(=O)Nc2ccc(-c3nc4ccc([N+](=O)[O-])cc4n3O)cc2)c(OC)c1 | Non-toxic | 38.5 |  |
| O=C(/C=C/c1ccc(F)cc1)Nc1ccc(-c2nc3ccc([N+](=O)[O-])cc3n2O)nc1 | Non-toxic | 10.8 | Activity (J774.A1 [3]): inactive |
| O=C(Nc1ccc(-c2nc3ccc([N+](=O)[O-])cc3n2O)cc1)c1ccc(F)cc1 | Non-toxic | 17.7 |  |
| COc1ccc(/C=C/C(=O)Nc2ccc(-c3nc4ccc([N+](=O)[O-])cc4n3O)cc2)cc1 | Non-toxic | 8 | MIC (Staphylococcus aureus): > 64 µg/mL; IC50 [4]: 5.9 µM; Activity (J774.A1 [3]): Active; IC50 [5]: > 55.2 µM; MIC (Escherichia coli): > 64 µg/mL; MIC [6]: > 64 µg/mL |
| CS(=O)(=O)c1ccc2nc(-c3ccc(NC(=O)/C=C/c4ccc(F)cc4)cc3)n(O)c2c1 | Non-toxic | 87.4 |  |
| O=C(/C=C/c1ccc(F)cc1)Nc1ccc(-c2nc3ccc([N+](=O)[O-])cc3n2O)cc1 | Non-toxic | 3.9 | MIC (Staphylococcus aureus): > 64 µg/mL; IC50 [4]: 3.5 µM; Activity (J774.A1 [3]): Active; IC50 [5]: > 53.8 µM; MIC (Escherichia coli): > 64 µg/mL; MIC [6]: > 64 µg/mL |
| COc1cc(NC(=O)/C=C/c2ccc(F)cc2)ccc1-c1nc2ccc([N+](=O)[O-])cc2n1O | Non-toxic | 13.5 |  |
| CC(C)c1ccc(/C=C/C(=O)Nc2ccc(-c3nc4ccc([N+](=O)[O-])cc4n3O)cc2)cc1 | Non-toxic | > 50.9 |  |
| O=C(CCc1ccc(F)cc1)Nc1ccc(-c2nc3ccc([N+](=O)[O-])cc3n2O)cc1 | Non-toxic | > 53.5 |  |
| O=C(/C=C/c1ccc(F)cc1)Nc1ccc(-c2nc3ccc(F)cc3n2O)cc1 | Non-toxic | > 100 |  |
| O=C(/C=C/c1ccc(F)cc1)Nc1ccc(-c2nc3ccc(C(=O)O)cc3n2O)cc1 | Non-toxic | 38.5 |  |
| O=C(/C=C/c1ccc(C(F)(F)F)cc1)Nc1ccc(-c2nc3ccc([N+](=O)[O-])cc3n2O)cc1 | Non-toxic | 6.4 |  |
| CN(C)c1cc2nc(-c3ccc(NC(=O)/C=C/c4ccc(F)cc4)cc3)n(O)c2cc1[N+](=O)[O-] | Non-toxic | 66 |  |
| O=C(/C=C/c1ccc(F)c(F)c1)Nc1ccc(-c2nc3ccc([N+](=O)[O-])cc3n2O)cc1 | Non-toxic | 14.5 | Activity (J774.A1 [3]): Active |
| Cc1cc(-c2nc3ccc([N+](=O)[O-])cc3n2O)ccc1NC(=O)/C=C/c1ccc(F)cc1 | Non-toxic | 25.3 |  |
| CC(=O)c1ccc2nc(-c3ccc(NC(=O)/C=C/c4ccc(F)cc4)cc3)n(O)c2c1 | Non-toxic | 39.4 |  |
| O=C(/C=C/c1ccc(F)cc1)Nc1ccc(-c2nc3ccc(Cl)cc3n2O)cc1 | Non-toxic | > 100 |  |
| O=C(/C=C/c1ccc(F)cc1)NCc1ccc(-c2nc3ccc([N+](=O)[O-])cc3n2O)cc1 | Non-toxic | 14 |  |
| O=C(/C=C/c1ccc(F)cc1)Nc1ccc(-c2nc3ccc([N+](=O)[O-])cc3n2O)cc1F | Non-toxic | 20.7 |  |
| O=C(Cc1ccc(F)cc1)Nc1ccc(-c2nc3ccc([N+](=O)[O-])cc3n2O)cc1 | Non-toxic | > 58.4 |  |
